Screening results: PubChem, Johns Hopkins Ion Channel Center
hERG rescue – hERG rescue from dofetilide block, primary screen, cell-based, CHO-hERG, FluxOR thallium flux, dofetilide IC70; dofetilide IC70 present; activation (rescue from dofetilide block), less the hit threshold, % at 10 µM; hit rate 0.51% among 310,000;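 active = activation above the mean of controls blocked by dofetilide plus 5 SD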;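 note: thallium influx through hERG after potassium depolarization seen as dye fluorescence rise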
KCNQ1 inh – inhibitors of human KCNQ1 channel, primary screen, cell-based, thallium flux, high-throughput | Potassium voltage-gated channel subfamily KQT member 1 (Homo sapiens), P51787 | CHO-K1 KCNQ1, FluxOR thallium flux fluorescence; stronger effect = higher value | B-score at 10 µM | hit rate 1.3% among 310,000 | AID 2642, 2010;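 active = compounds whose thallium flux B-score, printed positive for inhibition, exceeds three library SD while starting fluorescence stays within three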;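 note: channel opened by potassium depolarization with thallium stimulus after 20 min compound exposure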
KCNQ1 act – potentiators or activators of KCNQ1 channel, primary screen, cell-based, thallium flux, high-throughput | hit rate 0.35% among 310,000 | Potassium voltage-gated channel subfamily KQT member 1 (Homo sapiens), P51787 | CHO-K1 KCNQ1, thallium flux FluxOR fluorescence; stronger effect = higher value | B-score at 10 µM;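 active = fluorescence ratio B-score, a plate-corrected score, at least three library SD, with initial intensity B-score within 5 SD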
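Test system: CHO-K1 cells stably expressing KCNQ1 / Medium: assay buffer / Also added: depolarizing K+/Tl+ stimulus, K2SO4 and Tl2SO4 each 12.5 mM in 5x stock / Incubation: 90 min dye loading and 20 min compound exposure, both at room temperature / Signal: thallium influx via FluxOR fluorescence, kinetic imaging / Evaluation: B score of baseline-normalized fluorescence ratio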
KCNK9 block – KCNK9 potassium channel inhibitors, primary screen, HEK293 cells, thallium flux; Potassium channel subfamily K member 9 (Homo sapiens), Q9NPC2; FluxOR thallium flux fluorescence; stronger effect = lower value; B-score at 10 µM; hit rate 1.2% among 310,000; AID 488922, 2010;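 active = ratio B-score over 3 SD below the library mean, with starting fluorescence within 5 SD of its mean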;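 note: negative B-score means less thallium flux so channel inhibition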
KCNK3 block – human KCNK3 channel inhibitors, primary screen, CHO cells, FluxOR thallium flux, B-score | Potassium channel subfamily K member 3 (Homo sapiens), O14649 | FluxOR fluorescence; stronger effect = lower value | B-score at 10 µM | hit rate 0.84% among 340,000 | AID 602410, 2012;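 active = B-score under library mean minus 4 SD, starting fluorescence ratio at most library mean plus 5 SD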;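 note: more negative B-score means stronger inhibition of thallium flux through KCNK3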
KCNK9 block conf – KCNK9 potassium channel inhibitors, confirmation, HEK293 cells, thallium flux, duplicate. shares compounds with KCNK9 block. FluxOR thallium flux fluorescence. inhibition, % at 10 µM. hit rate 43% among 4,900;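 active = thallium signal inhibited by more than 5 SD of the compound-free buffer control wells, on both duplicate plates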;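 note: 0% = assay buffer control wells without compound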
Kir2-1 spec – mouse Kir2.1 channel inhibition, confirmation, selectivity assay for KCNK9 modulator project, cell-based, HEK293, thallium flux; inhibition, % at 10 µM; Kir2.1 cells, FluxOR thallium flux fluorescence; shares compounds with KCNK9 block; hit rate 4% among 4,900;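 active = thallium signal drop more than 5 SD beyond the mean of the no-compound control wells, seen in both duplicate plates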;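 note: signal is fluorescence rise after thallium addition divided by baseline fluorescence; plate controls were assay buffer only for no effect and full block by chlorpromazine control for full effect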
Target sequence (P35561 whole entry, looked up): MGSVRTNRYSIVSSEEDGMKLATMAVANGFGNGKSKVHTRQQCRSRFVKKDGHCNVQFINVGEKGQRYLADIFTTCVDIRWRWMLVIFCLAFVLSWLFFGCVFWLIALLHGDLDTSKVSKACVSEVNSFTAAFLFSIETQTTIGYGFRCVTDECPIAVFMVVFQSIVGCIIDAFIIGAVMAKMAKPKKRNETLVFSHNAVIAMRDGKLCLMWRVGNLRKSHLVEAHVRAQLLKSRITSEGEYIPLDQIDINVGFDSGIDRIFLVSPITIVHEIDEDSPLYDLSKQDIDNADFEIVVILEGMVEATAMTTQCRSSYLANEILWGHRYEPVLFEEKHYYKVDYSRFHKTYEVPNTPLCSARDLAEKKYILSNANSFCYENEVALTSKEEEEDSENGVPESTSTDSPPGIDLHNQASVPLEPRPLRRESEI
KCNK9 uninduced – thallium flux in non-induced HEK293 cells, confirmation, counter-screen for KCNK9 inhibitor project, cell-based, second counter screen, non-induced KCNK9-HEK293; shares compounds with KCNK9 block; FluxOR thallium flux; inhibition, % at 10 µM; hit rate 40% among 4,900; AID 492997, 2010;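 active = thallium signal drop beyond 5 SD of the untreated control mean, on both duplicate plates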;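 note: plate controls were buffer only IC0 wells for no effect and SID17386958 at its maximal inhibitory level for full effect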
* marks the source's active call; other numbers are inactive results; i = inactive; . = no result shown. Hits are enriched below; roughly 3.1% of the tested compounds scored in any of these assays.

SMILES	hERG rescue	KCNQ1 inh	KCNQ1 act	KCNK9 block	KCNK3 block	KCNK9 block conf	Kir2-1 spec	KCNK9 uninduced
Cc1cc(C(=O)N2CCCC(C(=O)c3ccc4ccccc4c3)C2)n(C)n1 (stereo unspecified)	-6	i	i	i	i	i	i	i
Cn1cccc1/C=N/N1CCN(Cc2ccccc2)CC1	-3	i	i	i	i	.	.	.
Cc1ccc(-n2cc(CCCCCCCCC(=O)O)nn2)cc1	-6	i	i	i	i	.	.	.
Cc1cc(S(=O)(=O)N2CCCCC2CCNC(=O)C(=O)NCC2CCCO2)ccc1F (stereo unspecified)	-11	i	i	i	i	.	.	.
Cn1c(COc2cccc3ccccc23)nnc1SCC(=O)OC1CCCCC1	-12	i	i	i	i	.	.	.
Cc1ccc(C2N(C)c3ccccc3-c3nc4ccccc4n32)o1 (stereo unspecified)	-11	i	i	-11*	i	32%*	i	30%*
c1ccc2c(c1)Cc1ccccc1O2	.	.	.	.	i	.	.	.
Cc1ccc(OCC(=O)N/N=C/c2cccc3cccnc23)cc1	-11	i	i	i	i	.	.	.
O=C(NCCN1CCOCC1)c1cc(-c2ccc(Br)cc2)on1	-10	i	i	-12*	i	i	i	i
CC(=O)NC(CC(=O)Nc1cc(Cl)ccc1-n1cncn1)c1ccccc1 (stereo unspecified)	-16	i	i	i	i	.	.	.
CC(C)C(NS(=O)(=O)c1ccc2c(c1)C(C)(C)C(=O)N2C)C(=O)NCc1ccccc1Cl (stereo unspecified)	-9	i	i	i	i	.	.	.
CCOC(=O)C1=C(C)N=c2s/c(=C\c3ccc(OCC(=O)O)cc3)c(=O)n2C1c1ccc(OC(C)C)cc1 (stereo unspecified)	-24	i	i	i	i	i	i	i
CS(=O)c1ccc(-n2c(=O)n(Cc3ccccc3)c(=O)c3[nH]cnc32)cc1 (stereo unspecified)	-5	i	i	i	i	.	.	.
Cc1cc(C)c2c(c1C)C(=O)CCC2	.	.	.	.	i	.	.	.
COC(=O)c1c(C)[nH]c(C(=O)OCC(=O)c2ccc(C)s2)c1C	.	.	.	.	i	.	.	.
Cc1cc(F)ccc1S(=O)(=O)N1CCCOC1CNC(=O)C(=O)NCc1cccnc1 (stereo unspecified)	-7	i	i	i	i	.	.	.
COc1ccc(C(=O)c2coc3ccc(O)c(CN4CCCCC4)c23)cc1	-11	i	i	i	i	i	i	i
COc1ccc(Cl)cc1Nc1nc(-c2sc(NC(=O)CC(C)C)nc2C)cs1	-7	i	i	-13*	i	41%*	i	34%*
COc1ccc(CNC(=O)C(c2ccc(C)cc2)N(Cc2cccs2)C(=O)c2ccc3c(c2)OCCO3)cc1 (stereo unspecified)	-17	i	i	i	i	i	i	i
O=C(CSCc1cccc(Cl)c1)NCc1ccc2c(c1)OCO2	-11	i	i	i	i	.	.	.
COc1ccc(CC(=O)Nc2cc3oc4ccccc4c3cc2OC)cc1	-10	i	i	i	i	.	.	.
CC(NC(=S)NC(=O)c1ccccc1)c1ccccc1 (stereo unspecified)	-5	i	i	i	i	i	i	i
COc1ccc(C(=O)C2CCCN(Cc3cccn3-c3nccs3)C2)cc1F (stereo unspecified)	-21	i	i	i	i	i	i	i
O=C(NCCc1ccccc1)c1ccccc1Cl	-10	i	i	i	i	.	.	.
COc1ccc(NC(=O)CN2C(=O)NC(c3ccccc3)(c3ccccc3)C2=O)cc1	-6	i	i	i	i	.	.	.
SMILES	hERG rescue	KCNQ1 inh	KCNQ1 act	KCNK9 block	KCNK3 block	KCNK9 block conf	Kir2-1 spec	KCNK9 uninduced
CCn1c(C(=O)N2CCCC(C(=O)NCCCc3ccccc3)C2)cc2sccc21 (stereo unspecified)	-9	i	i	i	i	i	i	i
N#CCc1ccc(Oc2ncc(C(F)(F)F)cc2Cl)cc1	-6	i	i	i	i	.	.	.
O=C(NCCCN1CCOCC1)c1ccc(/C=C2\Oc3ccccc3N(Cc3ccccc3F)C2=O)cc1	-12	i	i	i	i	.	.	.
COc1cccc(NC(=O)CSc2nc3c(sc4ccccc43)c(=O)n2CCN(C)C)c1	-15	i	i	i	i	.	.	.
CCOc1ccc(Br)cc1C1C(C(=O)OC)=C(N)Oc2cc(N(C)C)ccc21 (stereo unspecified)	-7	i	i	i	i	.	.	.
O=C(c1ccccc1)c1nn(-c2cccc(Cl)c2)ccc1=O	-7	i	i	i	i	.	.	.
O=C1/C(=C\c2ccc(Br)o2)SC(=Nc2ccccc2)N1c1ccccc1	-11	i	i	-8.4*	i	i	i	37%*
Oc1ccc(N=Nc2ccc3c(c2)OCCO3)c2cccnc12	-10	i	55*	i	i	i	i	i
CCN(C(=O)CSc1nc2ccc(O)cc2c(=O)n1-c1ccc(OC)c(OC)c1)C1CCS(=O)(=O)C1 (stereo unspecified)	.	.	.	.	i	.	.	.
Cc1cccc(/C=N/NC(=O)c2ccc(F)cc2)n1	0	i	i	i	i	.	.	.
Cc1nnc(SCC(=O)Nc2sc3c(c2C(=O)c2ccccc2)CCCC3)s1	-8	i	i	i	i	i	i	i
O=C(COc1cc(O)c2c(=O)cc(-c3ccccc3)oc2c1)c1ccccc1	-7	i	i	-8.7*	i	44%*	i	30%*
COc1ccccc1N1CCN(CCN2C(=O)CC(=C3c4ccccc4-c4ccccc43)C2=O)CC1	-12	i	i	i	.	i	i	i
CN(C1CCCCC1)S(=O)(=O)c1cccc(C(=O)OCC(=O)NC2CCCc3ccccc32)c1 (stereo unspecified)	-4	i	i	-9.5*	i	56%*	i	i
COc1ccc(OC)c(-c2csc(NC(=O)Cc3cc(OC)c(OC)c(OC)c3)n2)c1	-5	i	i	i	i	.	.	.
